ChEMBL document CHEMBL4680220, “Synthesis and biological evaluation of acridine-based histone deacetylase inhibitors as multitarget agents against Alzheimer's disease” (Eur J Med Chem, 2020)

Columns and labels:
[1] = molecular target: Histone deacetylase 4 (Homo sapiens, UniProt P56524); experiment: Inhibition of recombinant human N-terminal GST-tagged/C-terminal His-tagged HDAC4 (627 to 1084 residues) expressed in baculovirus expression system using Boc-Lys(TFA)-AMC as substrate preincubated for 5 mins followed by substrate addition and measured after 30 mins by fluorescence assay
[2] = molecular target: Histone deacetylase 9 (Homo sapiens, UniProt Q9UKV0); experiment: Inhibition of recombinant human C-terminal His-tagged HDAC9 (604 to 1066 residues) expressed in baculovirus infected Sf9 cells using fluorogenic HDAC 2A substrate preincubated for 5 mins followed by substrate addition and measured after 30 mins by fluorescence assay
[3] = molecular target: T1, Protein deacetylase HDAC6 (Homo sapiens, UniProt Q9UBN7); experiment: Inhibition of recombinant human full-length N-terminal GST-tagged HDAC6 expressed in baculovirus infected Sf9 insect cells using Boc-Lys(Ac)-AMC as substrate preincubated for 5 mins followed by substrate addition and measured after 30 mins by fluorescence assay
T1 sequence (Q9UBN7 whole entry): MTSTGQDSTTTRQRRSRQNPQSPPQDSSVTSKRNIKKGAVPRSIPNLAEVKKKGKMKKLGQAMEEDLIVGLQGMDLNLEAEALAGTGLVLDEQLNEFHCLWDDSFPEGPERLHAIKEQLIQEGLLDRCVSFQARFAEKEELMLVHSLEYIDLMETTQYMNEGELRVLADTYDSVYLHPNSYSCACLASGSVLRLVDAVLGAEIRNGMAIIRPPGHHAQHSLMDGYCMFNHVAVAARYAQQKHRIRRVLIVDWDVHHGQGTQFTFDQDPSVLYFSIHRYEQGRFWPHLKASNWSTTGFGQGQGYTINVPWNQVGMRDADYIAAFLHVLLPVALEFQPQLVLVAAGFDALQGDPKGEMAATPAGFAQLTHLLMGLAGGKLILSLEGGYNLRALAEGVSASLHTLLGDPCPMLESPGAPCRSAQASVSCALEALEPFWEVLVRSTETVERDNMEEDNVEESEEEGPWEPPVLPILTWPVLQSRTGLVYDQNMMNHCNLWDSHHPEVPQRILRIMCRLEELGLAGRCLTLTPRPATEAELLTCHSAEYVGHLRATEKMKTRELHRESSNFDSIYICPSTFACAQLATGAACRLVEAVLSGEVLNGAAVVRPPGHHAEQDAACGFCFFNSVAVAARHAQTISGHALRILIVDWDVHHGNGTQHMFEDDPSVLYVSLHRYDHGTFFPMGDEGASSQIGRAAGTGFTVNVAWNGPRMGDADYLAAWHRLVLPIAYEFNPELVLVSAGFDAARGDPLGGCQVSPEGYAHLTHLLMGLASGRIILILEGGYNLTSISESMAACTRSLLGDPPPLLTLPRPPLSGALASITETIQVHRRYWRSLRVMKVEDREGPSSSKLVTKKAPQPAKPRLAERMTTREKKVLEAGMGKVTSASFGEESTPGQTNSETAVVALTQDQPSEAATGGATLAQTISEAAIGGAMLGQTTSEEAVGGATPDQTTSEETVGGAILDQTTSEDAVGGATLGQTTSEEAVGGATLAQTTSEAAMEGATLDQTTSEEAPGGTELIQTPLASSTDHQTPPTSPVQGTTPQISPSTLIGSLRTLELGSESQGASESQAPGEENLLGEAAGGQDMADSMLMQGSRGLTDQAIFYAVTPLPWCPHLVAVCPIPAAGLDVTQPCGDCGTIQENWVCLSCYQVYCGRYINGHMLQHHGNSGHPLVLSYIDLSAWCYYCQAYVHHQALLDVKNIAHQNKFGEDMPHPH

[4] = molecular target: Amyloid-beta precursor protein (Homo sapiens, UniProt P05067); experiment: Inhibition of amyloid beta (1 to 42) (unknown origin) self aggregation after 24 hrs by thioflavin-T fluorescence method
Method in brief: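 ThT aggregation assay. Compound at varying concentrations combined with 10 µM Aβ1-42 (1 mM DMSO stock), 10 µM ThT, 1 mM EDTA in 50 mM phosphate buffer (150 mM NaCl, pH 7.4). Incubated 24 h at 37 °C with shaking at 700 rpm; fluorescence ex 440/em 486 nm. 0.1% DMSO wells = 100% aggregation; compound wells without Aβ = background. IC50 from triplicates.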

[5] = molecular target: Acetylcholinesterase (Homo sapiens, UniProt P22303); experiment: Inhibition of recombinant human C-terminal 6His-tagged AChE (Glu32 to Leu614 residues) expressed in CHO cells using acetylthiocholine iodide as substrate preincubated for 5 mins measured after 15 mins by DTNB reagent based assay
Method in brief: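 Enzyme, compounds, acetylthiocholine iodide and DTNB diluted in 100 mM phosphate buffer pH 7.4. AChE was preincubated with the compound at varying concentrations for 5 min at 37 °C. The reaction was started with 1 mM ATCI solution and run 15 min at 37 °C. 2 mM DTNB solution was then added for 5 min. Absorbance read at 412 nm. IC50 set 0.1% DMSO wells as 100% and no-enzyme wells as 0%. Run in triplicate.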

[6] = molecular target: Histone deacetylase 1 (Homo sapiens, UniProt Q13547); experiment: Inhibition of recombinant human C-terminal FLAG/His-tagged HDAC1 (1 to 482 residues) expressed in Sf9 insect cells using fluor de lys SIRT1 as substrate preincubated for 5 mins followed by substrate addition and measured after 30 mins by fluorescence assay
[7] = molecular target: Histone deacetylase 2 (Homo sapiens, UniProt Q92769); experiment: biochemical; format: cell-based, Sf9
[8] = molecular target: Histone deacetylase 3/Nuclear receptor corepressor 2 (HDAC3/NCoR2) (Homo sapiens, UniProt O15379); experiment: Inhibition of human recombinant C-terminal His-tagged HDAC3 (1 to 428 residues)/N-terminal GST-tagged NCOR2 (395 to 489 residus) expressed in baculovirus infected Sf9 insect cells using fluor de lys SIRT1 as substrate preincubated for 5 mins followed by substrate addition and measured after 30 mins by fluorescence assay
[9] = molecular target: Class 1 histone deacetylase (Homo sapiens, UniProt Q13547+O15379+Q92769+Q9BY41); experiment: Inhibition of Class 1 HDAC in […] cells assessed as increase in acetylated Histone H3 level measured after 24 hrs by Western blot analysis; format: cell-based; conditions: for inhibition: Mus musculus
[10] = Elimination rate constant in human liver microsomes at 1 uM preincubated for 3 mins followed by NADPH addition and measured up to 60 mins by LC-MS/MS analysis; format: ADME, Microsome; conditions: time <=63 min
Method in brief: (§1)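 Mixed-gender human liver microsomes with test article at 1 µM final. Testosterone (5 µM) run separately as control. Mixture without cofactor equilibrated 3 min at 37 °C in a shaking water bath, then started with cofactor. Aliquots taken at 0, 10, 20, 30 and 60 min. CLint = k/P, where k is the elimination rate constant and P is the incubation protein concentration.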

[11] = Half life in human liver microsomes at 1 uM preincubated for 3 mins followed by NADPH addition and measured up to 60 mins by LC-MS/MS analysis; format: ADME, Microsome; conditions: time <=63 min; method in brief: as §1
[12] = Intrinsic clearance in human liver microsomes at 1 uM preincubated for 3 mins followed by NADPH addition and measured up to 60 mins by LC-MS/MS analysis; format: ADME, Microsome; conditions: 1 h, time <=63 min; method in brief: as §1

Sequence of Histone deacetylase 2 (Q92769 whole entry, the tested form may be a part): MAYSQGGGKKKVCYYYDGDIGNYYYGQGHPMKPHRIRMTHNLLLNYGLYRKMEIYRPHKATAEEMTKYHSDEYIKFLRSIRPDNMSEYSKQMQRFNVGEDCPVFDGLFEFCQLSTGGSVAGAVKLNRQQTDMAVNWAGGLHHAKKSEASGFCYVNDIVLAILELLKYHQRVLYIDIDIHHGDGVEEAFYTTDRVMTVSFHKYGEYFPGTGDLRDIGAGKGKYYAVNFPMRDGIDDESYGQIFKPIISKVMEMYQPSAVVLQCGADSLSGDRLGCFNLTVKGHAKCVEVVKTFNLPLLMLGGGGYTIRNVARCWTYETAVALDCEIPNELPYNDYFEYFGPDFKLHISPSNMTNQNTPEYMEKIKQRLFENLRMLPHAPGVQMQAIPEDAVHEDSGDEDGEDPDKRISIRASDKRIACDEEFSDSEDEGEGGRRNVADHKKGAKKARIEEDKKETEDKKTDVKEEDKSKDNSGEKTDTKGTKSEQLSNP
Sequence of Amyloid-beta precursor protein (P05067 whole entry): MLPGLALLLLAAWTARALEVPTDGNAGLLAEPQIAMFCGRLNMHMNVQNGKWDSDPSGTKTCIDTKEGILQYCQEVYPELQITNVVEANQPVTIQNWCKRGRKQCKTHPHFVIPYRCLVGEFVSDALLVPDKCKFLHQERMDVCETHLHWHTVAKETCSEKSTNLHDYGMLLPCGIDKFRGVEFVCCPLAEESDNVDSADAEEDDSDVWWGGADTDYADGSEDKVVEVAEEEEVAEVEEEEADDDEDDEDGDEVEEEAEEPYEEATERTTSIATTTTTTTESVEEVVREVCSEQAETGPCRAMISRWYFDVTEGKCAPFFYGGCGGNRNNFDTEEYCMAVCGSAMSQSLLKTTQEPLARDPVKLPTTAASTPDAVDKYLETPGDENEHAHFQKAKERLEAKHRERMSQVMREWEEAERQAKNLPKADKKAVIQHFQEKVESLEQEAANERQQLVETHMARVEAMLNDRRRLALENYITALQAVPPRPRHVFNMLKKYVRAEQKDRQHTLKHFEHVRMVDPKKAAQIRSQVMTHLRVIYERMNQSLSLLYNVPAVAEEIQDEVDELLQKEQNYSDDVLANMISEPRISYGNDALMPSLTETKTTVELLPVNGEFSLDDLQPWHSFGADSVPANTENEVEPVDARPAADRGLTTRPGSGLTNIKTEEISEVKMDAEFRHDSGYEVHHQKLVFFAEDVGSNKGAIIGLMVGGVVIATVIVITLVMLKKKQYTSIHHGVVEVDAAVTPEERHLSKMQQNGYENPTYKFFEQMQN
Sequence of Histone deacetylase 9 (Q9UKV0 whole entry, the tested form may be a part): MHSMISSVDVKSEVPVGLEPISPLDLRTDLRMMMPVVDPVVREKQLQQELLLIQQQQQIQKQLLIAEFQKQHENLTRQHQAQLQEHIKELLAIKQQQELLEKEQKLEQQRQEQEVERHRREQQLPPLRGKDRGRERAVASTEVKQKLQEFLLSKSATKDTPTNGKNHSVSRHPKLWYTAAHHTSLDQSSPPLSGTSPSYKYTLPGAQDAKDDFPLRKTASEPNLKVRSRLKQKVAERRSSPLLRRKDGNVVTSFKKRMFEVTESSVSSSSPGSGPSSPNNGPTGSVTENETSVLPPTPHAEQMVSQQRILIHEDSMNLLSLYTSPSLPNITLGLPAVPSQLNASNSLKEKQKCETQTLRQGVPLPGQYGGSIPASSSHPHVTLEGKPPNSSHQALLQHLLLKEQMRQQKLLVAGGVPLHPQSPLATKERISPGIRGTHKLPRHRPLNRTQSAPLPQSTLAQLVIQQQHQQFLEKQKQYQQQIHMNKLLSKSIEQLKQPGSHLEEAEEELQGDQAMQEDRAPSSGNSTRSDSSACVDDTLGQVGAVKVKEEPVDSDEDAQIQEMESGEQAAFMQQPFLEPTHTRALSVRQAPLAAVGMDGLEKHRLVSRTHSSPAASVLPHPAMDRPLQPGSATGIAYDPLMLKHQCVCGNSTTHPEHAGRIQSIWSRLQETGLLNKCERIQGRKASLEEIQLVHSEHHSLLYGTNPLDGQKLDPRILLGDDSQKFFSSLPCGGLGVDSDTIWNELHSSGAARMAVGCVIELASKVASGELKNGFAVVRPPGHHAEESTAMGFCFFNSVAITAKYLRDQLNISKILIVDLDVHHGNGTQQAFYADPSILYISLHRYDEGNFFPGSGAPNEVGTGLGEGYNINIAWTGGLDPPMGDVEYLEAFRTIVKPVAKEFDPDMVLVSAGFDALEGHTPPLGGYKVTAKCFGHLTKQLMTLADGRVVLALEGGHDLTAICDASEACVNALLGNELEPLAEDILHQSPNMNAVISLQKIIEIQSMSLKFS
Sequence of Class 1 histone deacetylase (O15379 whole entry, looked up): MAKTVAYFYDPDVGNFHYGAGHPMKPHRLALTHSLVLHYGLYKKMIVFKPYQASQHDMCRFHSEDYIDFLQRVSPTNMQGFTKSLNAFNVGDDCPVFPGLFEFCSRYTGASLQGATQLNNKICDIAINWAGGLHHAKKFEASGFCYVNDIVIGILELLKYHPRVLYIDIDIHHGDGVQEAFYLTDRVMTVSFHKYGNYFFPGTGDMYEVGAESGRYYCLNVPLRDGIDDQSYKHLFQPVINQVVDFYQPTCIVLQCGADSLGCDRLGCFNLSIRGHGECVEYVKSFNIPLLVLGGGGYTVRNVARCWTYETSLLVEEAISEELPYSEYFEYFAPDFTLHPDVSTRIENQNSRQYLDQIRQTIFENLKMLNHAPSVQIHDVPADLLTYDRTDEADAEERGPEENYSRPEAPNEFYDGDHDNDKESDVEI
Sequence of Class 1 histone deacetylase (Q13547 whole entry, looked up): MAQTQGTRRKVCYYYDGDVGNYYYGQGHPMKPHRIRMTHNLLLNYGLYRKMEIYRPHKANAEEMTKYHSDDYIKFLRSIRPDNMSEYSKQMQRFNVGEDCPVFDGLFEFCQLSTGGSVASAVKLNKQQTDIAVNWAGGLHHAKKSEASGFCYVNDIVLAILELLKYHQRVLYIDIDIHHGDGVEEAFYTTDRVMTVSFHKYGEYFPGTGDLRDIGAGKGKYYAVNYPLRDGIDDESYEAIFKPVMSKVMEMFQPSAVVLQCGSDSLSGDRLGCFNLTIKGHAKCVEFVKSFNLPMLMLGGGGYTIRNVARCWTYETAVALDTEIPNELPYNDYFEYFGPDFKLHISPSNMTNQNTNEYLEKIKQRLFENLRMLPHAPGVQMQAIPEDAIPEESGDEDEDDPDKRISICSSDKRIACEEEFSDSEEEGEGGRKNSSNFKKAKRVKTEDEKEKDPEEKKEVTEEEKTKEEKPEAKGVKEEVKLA
Sequence of Class 1 histone deacetylase (Q92769 whole entry, looked up): as the sequence (Q92769 whole entry, the tested form may be a part) above
Sequence of Class 1 histone deacetylase (Q9BY41 whole entry, looked up): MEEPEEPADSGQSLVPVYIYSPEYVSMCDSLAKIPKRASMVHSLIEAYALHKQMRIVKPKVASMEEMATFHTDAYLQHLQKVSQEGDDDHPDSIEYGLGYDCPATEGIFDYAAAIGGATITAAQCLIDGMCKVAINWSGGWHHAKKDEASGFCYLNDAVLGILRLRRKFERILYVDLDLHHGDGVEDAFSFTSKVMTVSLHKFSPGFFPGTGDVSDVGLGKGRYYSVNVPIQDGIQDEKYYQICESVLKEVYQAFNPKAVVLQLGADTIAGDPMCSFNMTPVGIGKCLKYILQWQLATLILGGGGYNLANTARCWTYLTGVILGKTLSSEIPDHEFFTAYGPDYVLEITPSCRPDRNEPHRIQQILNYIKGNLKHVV
Sequence of Histone deacetylase 4 (P56524 whole entry, the tested form may be a part): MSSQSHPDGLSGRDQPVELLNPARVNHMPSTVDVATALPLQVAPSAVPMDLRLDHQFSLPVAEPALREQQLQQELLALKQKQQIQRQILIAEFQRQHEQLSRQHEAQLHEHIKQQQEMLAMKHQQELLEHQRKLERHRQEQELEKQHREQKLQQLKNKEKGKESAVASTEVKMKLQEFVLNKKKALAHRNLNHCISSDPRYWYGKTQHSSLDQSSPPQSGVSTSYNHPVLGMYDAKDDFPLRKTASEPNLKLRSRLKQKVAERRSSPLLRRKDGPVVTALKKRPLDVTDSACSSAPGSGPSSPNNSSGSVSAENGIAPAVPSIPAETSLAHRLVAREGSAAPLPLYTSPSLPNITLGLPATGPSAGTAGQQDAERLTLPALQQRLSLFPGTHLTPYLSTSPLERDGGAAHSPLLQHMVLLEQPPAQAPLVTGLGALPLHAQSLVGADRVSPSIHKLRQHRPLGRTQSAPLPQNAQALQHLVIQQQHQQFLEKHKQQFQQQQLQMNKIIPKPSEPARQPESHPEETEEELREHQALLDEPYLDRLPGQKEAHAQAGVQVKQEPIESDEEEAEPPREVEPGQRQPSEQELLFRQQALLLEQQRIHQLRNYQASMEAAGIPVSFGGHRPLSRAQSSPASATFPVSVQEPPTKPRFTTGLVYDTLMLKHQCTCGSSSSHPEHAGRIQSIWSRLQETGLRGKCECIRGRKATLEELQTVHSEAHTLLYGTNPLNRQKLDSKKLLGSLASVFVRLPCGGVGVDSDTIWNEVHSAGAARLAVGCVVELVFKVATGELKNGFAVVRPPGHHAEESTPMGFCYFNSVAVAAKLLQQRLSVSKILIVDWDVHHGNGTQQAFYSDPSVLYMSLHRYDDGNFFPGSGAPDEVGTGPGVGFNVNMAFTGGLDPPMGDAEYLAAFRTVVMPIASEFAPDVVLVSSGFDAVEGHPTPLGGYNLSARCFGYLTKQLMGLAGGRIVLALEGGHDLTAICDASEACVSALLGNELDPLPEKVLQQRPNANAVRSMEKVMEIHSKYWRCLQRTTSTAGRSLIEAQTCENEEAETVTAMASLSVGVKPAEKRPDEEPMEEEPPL
Sequence of Histone deacetylase 1 (Q13547 whole entry, the tested form may be a part): as the sequence (Q13547 whole entry, looked up) above

O=C(NO)c1ccc(Nc2c3ccccc3nc3ccccc23)cc1
IC50 [1]: 2240 nM
IC50 [2]: 570 nM
IC50 [3]: 25 nM
IC50 [4]: 3000 nM
IC50 [5]: 720 nM
IC50 [6]: 340 nM
IC50 [7]: 1570 nM
IC50 [8]: 1220 nM
EC50 [9]: 7960 nM
inhibition [9]: Dose-dependent effect
k el at 1 h, 1 µM [10]: 0.00034 s⁻¹
half-life at 1 µM [11]: 33.9 min
CLint [12]: 40.7 µL/min/mg

O=C(NO)c1ccc(Nc2c3ccccc3nc3ccc(Br)cc23)cc1
IC50 [1]: 7850 nM
IC50 [2]: 5510 nM
IC50 [3]: 26 nM
IC50 [4]: 1100 nM
IC50 [5]: 880 nM
IC50 [6]: 90 nM
IC50 [7]: 480 nM
IC50 [8]: 330 nM
EC50 [9]: 580 nM
inhibition [9]: Dose-dependent effect
k el at 1 h, 1 µM [10]: 0.000305 s⁻¹
half-life at 1 µM [11]: 37.9 min
CLint [12]: 36.6 µL/min/mg
